aDG glyco up: alpha-DG glycosylation activation; Pro5-aDG cells, alpha-DG glycosylation AlphaScreen (IIH6); 0% Pro5, 100% B10-LARGE cell signal; activation, % at 10 µM; 360,000 tested, 0.22% active;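 active = activation of at least 8% versus controls, or a plate z-score of at least 8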;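 also: Pro5 are CHO cells carrying HIG-tagged alpha-DG that lacks glycosylation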
procasp7 counter: counter-screen for procaspase-3 activators: activators of human procaspase-7; P55210; recombinant procaspase-7, Ac-DEVD-pNA absorbance 405 nm; D23A/D198A/D206A triple mutant, cannot self-cleave; scale: DMSO 0, 5 µM enzyme 100; activation, % at 8.5 µM; 330,000 tested, 0.093% active; AID 463210;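 active = percent activation above the screen-wide mean plus 3 SD, cut at about 25% in these data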
Target sequence (P55210 whole entry D23A/D198A/D206A): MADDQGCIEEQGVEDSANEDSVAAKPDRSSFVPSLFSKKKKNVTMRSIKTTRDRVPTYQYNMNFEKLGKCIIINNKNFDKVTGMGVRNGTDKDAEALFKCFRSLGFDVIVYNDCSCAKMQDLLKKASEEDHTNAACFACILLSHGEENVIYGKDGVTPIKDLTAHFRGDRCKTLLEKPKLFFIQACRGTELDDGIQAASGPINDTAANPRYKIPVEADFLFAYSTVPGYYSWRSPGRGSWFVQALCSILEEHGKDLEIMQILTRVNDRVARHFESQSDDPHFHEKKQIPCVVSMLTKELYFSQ
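Detection: p-Nitroaniline absorbance at 405 nm, read at 0 and 120 min; system: Uncleavable procaspase-7 mutant enzyme; evaluation: % activation from two-timepoint absorbance difference, scaled to controls; times: 1 h enzyme–compound preincubation and 2 h substrate reaction, both 25 °C; buffer or medium: Zinc-free HEPES pH 7.4 with 300 mM NaCl, 0.01% Triton X-100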
GRIN3A LBD mod: modulators (binders) of human NR3A ligand-binding domain; NR3A LBD differential scanning fluorimetry, Tm shift; 0% = protein alone, 100% = glycine-bound protein; Tm shift relative to glycine control, % at 25 µM; 340,000 tested, 2.5% active;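 active = melting temperature shift of at least 10% of the positive control shift, at one fixed dose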
proCasp3 act: procaspase-3 (human) activation; recombinant procaspase-3 D3A, Ac-DEVD-pNA absorbance 405 nm; activation, % at 8.5 µM; AID 463141; 330,000 tested, 0.11% active; P42574;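 active = activation above the mean of all tested compounds plus 3 SD, cut at about 21% in these data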
Target sequence (P42574 whole entry D9A/D28A/D175A): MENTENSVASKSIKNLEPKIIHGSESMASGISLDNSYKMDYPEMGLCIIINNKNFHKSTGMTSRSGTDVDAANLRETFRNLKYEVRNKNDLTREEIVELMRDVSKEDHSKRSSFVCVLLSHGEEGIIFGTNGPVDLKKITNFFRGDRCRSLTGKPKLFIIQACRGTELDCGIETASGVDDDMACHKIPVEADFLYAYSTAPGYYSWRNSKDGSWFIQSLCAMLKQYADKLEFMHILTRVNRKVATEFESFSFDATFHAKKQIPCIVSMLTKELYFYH
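Assay system: Procaspase-3 D3A mutant, all three cleavage aspartates alanine. Buffer or medium: Zinc-free HEPES saline buffer with Triton X-100. Times: 1 h compound preincubation, 2 h substrate hydrolysis at 25 °C. Measured by: 405 nm absorbance of p-nitroaniline, reads at 0 and 120 min. Read-out basis: percent activation relative to control range. Replicates: singlicate.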
MPTP inh: permeability transition pore inhibition. isolated mouse mitochondria, Ca2+ swelling absorbance, 30 min. inhibition, % at 10 µM. 360,000 tested, 1.4% active;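 active = inhibition of 50% or more, scaled per plate between neutral and stimulator controls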
MPTP counter: mitochondrial membrane potential, counter-screen; 5,000 tested, 78% active; inhibition, % at 10 µM; isolated mitochondria, Rhodamine 123 fluorescence; shares compounds with MPTP inh; in the data active = inhibition above about 22%
MPTP abs DR: MPTP inhibition, dose response swelling confirmation. IC50, µM. isolated mitochondria swelling, absorbance. AID 651561. shares compounds with MPTP inh. 780 tested, 58% active; in the data active = IC50 below about 20 µM
MPTP cs DR: active in counter-screen for permeability transition pore inhibitors; 780 tested, 49% active; IC50, µM; isolated mitochondria counterscreen, fluorescence read-out; shares compounds with MPTP inh; AID 651564; in the data active = IC50 below about 80 µM
Each line names hits and unclear results; the compound was inactive in the other large screens (follow-up assays come after a bar, where shown). A selection: hits, their analogues and other compounds. The true share with any hit is near 3.7%.

O=C(Nc1cccnc1)Nc1ccc(F)c(Cl)c1	GRIN3A LBD mod 25, MPTP inh 93 | MPTP counter 85
Cc1cc(NC(=O)c2ccc3c(c2)C(=O)N(C2CCCCC2)C3=O)no1	none
Cc1noc(C)c1NC(=O)Nc1ccc2c(c1)C(=O)N([C@H](C)CO)C[C@@H](C)[C@@H](CN(C)S(=O)(=O)c1cn(C)cn1)OCCCC[C@H](C)O2	none (no result: procasp7 counter, GRIN3A LBD mod, proCasp3 act)
Cc1ccc(NC(=O)CCS(=O)(=O)c2ccc3nc(C)sc3c2)c(C)c1	none (no result: procasp7 counter, GRIN3A LBD mod, proCasp3 act)
CC1(C)CC(=O)C(C2C3=C(CC(C)(C)CC3=O)Oc3c(Br)cc(Br)cc32)=C(O)C1 (configuration not stated)	MPTP inh 82.0 | MPTP counter 94.7
Cc1cccc(NS(=O)(=O)c2cnc(Cl)c(Br)c2)n1	none
O=C(Nc1ccncc1)c1ccc2c(c1)C(=O)N(C1CCCCC1)C2=O	MPTP inh 91.3 | MPTP counter 96.6
COc1cc(NS(=O)(=O)c2ccc(C)cc2C)cc(OC)c1OC	MPTP inh 84 | MPTP counter 72
O=C(O)C(Cc1ccccc1)N1C(=O)c2ccccc2C1=O (configuration not stated)	none
CC(=O)c1c(C)[nH]c(C(=O)Nc2cccc(C(F)(F)F)c2)c1C	MPTP inh 70.1 | MPTP counter 86.4
COc1ccc(NC(=O)NC23CC4(C)CC(C)(CC(C)(C4)C2)C3)cc1	MPTP inh 97 | MPTP counter 48
Cc1ccc(C2C3=C(CC(C)(C)CC3=O)N=C3c4ccccc4C(=O)C32)cc1 (configuration not stated)	MPTP inh 86 | MPTP counter 63
COC(=O)[C@]12CCCCC=C1N(Cc1ccccc1)C(=O)[C@H](CC(=O)N1CCSCC1)C2	none (no result: procasp7 counter, GRIN3A LBD mod, proCasp3 act)
COc1ccccc1C(=O)COC(=O)CSC(C)C(=O)Nc1cc(C)on1 (configuration not stated)	none
Cc1ccc(-c2nnc(-c3cccc4ccccc34)o2)cc1	none (no result: procasp7 counter, proCasp3 act)
NC(=S)Nc1nc2ccccc2[nH]c1=O	none (no result: aDG glyco up, GRIN3A LBD mod, MPTP inh)
COc1ccc(S(=O)(=O)Nc2ccc3cn[nH]c3c2)cc1C	none
CCCCCCn1c(=O)c(Cc2ccccc2)c(O)c2ccccc21	MPTP inh 58 | MPTP counter 59
N#Cc1ccc(C(=O)OCC(=O)Nc2cccc(S(=O)(=O)NC3=NCCC3)c2)cc1	none
CC(=O)c1ccc(OCC(=O)c2cc(C)n(-c3ccc4c(c3)OCO4)c2C)cc1	MPTP inh 80 | MPTP counter 85
Cc1cc(C)c2nc(N(CCCN(C)C)C(=O)c3ccc(S(=O)(=O)N4CCCCCC4)cc3)sc2c1	MPTP inh 83 | MPTP counter inactive | MPTP abs DR 6.4 | MPTP cs DR inactive
CCCCCn1c(N2CCN(c3cccc(Cl)c3)CC2)nc2c1c(=O)[nH]c(=O)n2C	none
O=C(/C=C/NNC(=O)c1cccc(Br)c1)c1cccc(Br)c1	MPTP inh 51 | MPTP counter 58
Cc1cc(C)n2nc(SCC(=O)NC(=O)c3ccccc3Cl)nc2n1	none
O=C(Nc1ccc(Cl)cc1)C1CCC(=O)N1Cc1ccccc1Cl (configuration not stated)	none
O=C(CN1C2=NCCCN2c2ccccc21)c1cccc(Br)c1	none
O=C(NNc1ccc([N+](=O)[O-])cn1)Nc1ccc(N=Nc2ccccc2)cc1	MPTP inh 91 (no result: procasp7 counter, proCasp3 act) | MPTP counter 64
COc1ccc(NC(=S)NNc2ccc([N+](=O)[O-])cc2S(=O)(=O)Nc2ccc(C)cc2C)cc1	GRIN3A LBD mod 23, MPTP inh 97 | MPTP counter 56
S=C(NCc1ccncc1)Nc1ccc(Cl)c(Cl)c1	MPTP inh 88 | MPTP counter 92
C[C@H](CO)N1C[C@H](C)[C@@H](CN(C)C(=O)Nc2ccc(C(C)(C)C)cc2)OCc2cnnn2CCCC1=O	none (no result: procasp7 counter, GRIN3A LBD mod, proCasp3 act)
COC(=O)C1=C(C)N(Cc2ccccc2)C(=NCC(C)C)N[C@H]1c1cccc(C(F)(F)F)c1	MPTP inh 86 | MPTP counter inactive
CCc1ccccc1NC(=O)CSc1nc(-c2ccccc2)nn1C(=O)c1cccc([N+](=O)[O-])c1	none (no result: aDG glyco up, GRIN3A LBD mod, MPTP inh)
CC1(Oc2cccc(C#N)c2)CCN(Cc2csc3ccccc23)C1 (configuration not stated)	none (no result: procasp7 counter, GRIN3A LBD mod, proCasp3 act)
N#Cc1c(NC(=O)c2ccccc2Cl)n(Cc2ccccc2)c2nc3ccccc3nc12	MPTP inh 51 | MPTP counter 51
Cc1ccc(-c2csc(/C(C#N)=C(\O)CCl)n2)cc1	MPTP inh 91.2 (no result: procasp7 counter, proCasp3 act) | MPTP counter 64.5
COc1cc(OC)cc(-c2sc3ccc(OC)cc3c2-c2ccc(O)cc2)c1	none
O=C(NCc1ccc2c(c1)CCO2)Nc1cccc(C(F)(F)F)c1	MPTP inh 66.9 | MPTP counter 82.6
CCCCCCCCCC[n+]1cccc2c3ccccc3ccc21	MPTP inh 96 (no result: procasp7 counter, proCasp3 act) | MPTP counter 97
O=C(C[C@H]1C/C=C\C[C@H](NC(=O)OCC2c3ccccc3-c3ccccc32)C(=O)OC[C@H](Cc2ccccc2)NC1=O)N[C@H](CO)Cc1ccccc1	none
CCOc1cc(NC(=O)C2CC2)c(OCC)cc1NC(=O)c1cccc(F)c1	MPTP inh 106 | MPTP counter inactive | MPTP abs DR inactive | MPTP cs DR inactive
O=C(O)c1cc(N/N=C/c2cccc3ccccc23)ccc1Cl	none
COc1ccccc1CCNC(=O)Nc1cccc([N+](=O)[O-])c1	MPTP inh 68 | MPTP counter 77
CCOc1ccc(C(=O)NC2CCCCCCC2)cc1	none
O=[N+]([O-])c1ccc(O)c(/C=N\N=C2c3ccccc3-c3ccccc32)c1	GRIN3A LBD mod 14, MPTP inh 104 | MPTP counter 93
COC(=O)c1nc(NC(=O)c2ccc(Br)cc2)n[nH]1	MPTP inh 77 | MPTP counter inactive | MPTP abs DR inactive | MPTP cs DR inactive
N#CC(C#N)=Cc1c[nH]c(=O)c(C#N)c1Nc1ccccc1	none
CC(=O)c1c(O)cc(O)c(C(C)=O)c1O	MPTP inh 90 | MPTP counter 106
O=C(NCCO)OC1CC2CC1[C@H]1CCCCN1C2=O (some centres not stated)	none (no result: procasp7 counter, GRIN3A LBD mod, proCasp3 act)
CN1CCN(C2Cc3ccc(F)cc3Sc3cc(F)c(Cl)cc32)CC1 (configuration not stated)	none

Source: PubChem
